Calls of active or inactive are those of the source. The rule behind the calls is not given here.
Legend:
[1] = system: SK-BR-3; experiment: Effect on HSP70 protein level human SKBR3 cells at 5 to 15 nM after 24 hrs by Western blotting analysis; assay type: functional, cell-based
[2] = system: SK-BR-3; experiment: Effect on EIF4E protein level human SKBR3 cells at 5 to 15 nM after 24 hrs by Western blotting analysis; assay type: functional, cell-based
[3] = system: SK-BR-3; experiment: Effect on STAT3 protein level human SKBR3 cells at 5 to 15 nM after 24 hrs by Western blotting analysis; assay type: functional, cell-based
[4] = system: SK-BR-3; experiment: Effect on HER2 protein level human SKBR3 cells at 5 to 15 nM after 24 hrs by Western blotting analysis; assay type: functional, cell-based
[5] = system: SK-BR-3; experiment: Induction of HSP27 phosphorylation in human SKBR3 cells at 5 to 15 nM after 24 hrs by Western blotting analysis; assay type: functional, cell-based
Method in brief: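 SKBR-3 cells exposed to 5, 10 and 15 nM for 24 h against DMSO, then lysed, sonicated and spun at 12000g for 10 min. 30 μg protein run on 10% SDS-PAGE and transferred to PVDF. Blocked with 5% milk in PBST, probed with specific primary antibodies and an HRP secondary. pHsp27 bands quantified and normalised to β-actin.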

[6] = target: Heat shock protein beta-1 (Homo sapiens) (UniProt P04792); experiment: Inhibition of HSP27 (unknown origin) assessed as increase in DTT-induced insulin B chain aggregation at 10 uM incubated for 5 mins prior to DTT-treatment measured after 30 mins by spectrophotometric analysis relative to control
[7] = species on record: Bos taurus; experiment: Inhibition of bovine brain tubulin polymerization after 20 mins by spectrophotometric analysis in presence of GTP
[8] = system: SK-BR-3; experiment: Induction of apoptosis in human SKBR3 cells assessed as increase in cleaved PARP protein level at 5 to 15 nM after 24 hrs by Western blotting analysis; assay type: functional, cell-based
Method in brief: (§1)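 SKBR-3 cells treated 24 h with 5, 10 and 15 nM against DMSO. Lysates (60 μg protein) resolved on 10% SDS-PAGE, transferred to PVDF, blocked in 5% milk/PBST and immunoblotted for cleaved caspase 3 and cleaved PARP with an HRP secondary.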

[9] = system: SK-BR-3; experiment: Induction of apoptosis in human SKBR3 cells assessed as increase in cleaved caspase-3 protein level at 5 to 15 nM after 24 hrs by Western blotting analysis; assay type: functional, cell-based; method in brief: as §1
[10] = system: SK-BR-3; experiment: Cell cycle arrest in human SKBR3 cells assessed as accumulation at G2/M phase at 5 nM after 24 hrs by propidium iodide staining-based FACS flow cytometric analysis (reference value: 10.77%); assay type: functional
[11] = system: SK-BR-3; experiment: Cell cycle arrest in human SKBR3 cells assessed as accumulation at G2/M phase at […] after 24 hrs by propidium iodide staining-based FACS flow cytometric analysis (reference value: 10.77%); assay type: functional
[12] = system: SK-BR-3; experiment: Cell cycle arrest in human SKBR3 cells assessed as accumulation at G2/M phase at 1 nM after 24 hrs by propidium iodide staining-based FACS flow cytometric analysis (reference value: 10.77%); assay type: functional
[13] = system: SK-BR-3; experiment: Cell cycle arrest in human SKBR3 cells assessed as accumulation at S phase at 5 nM after 24 hrs by propidium iodide staining-based FACS flow cytometric analysis (reference value: 16.34%); assay type: functional
[14] = system: SK-BR-3; experiment: Cell cycle arrest in human SKBR3 cells assessed as accumulation at S phase at […] after 24 hrs by propidium iodide staining-based FACS flow cytometric analysis (reference value: 16.34%); assay type: functional
[15] = system: SK-BR-3; experiment: Cell cycle arrest in human SKBR3 cells assessed as accumulation at S phase at 1 nM after 24 hrs by propidium iodide staining-based FACS flow cytometric analysis (reference value: 16.34%); assay type: functional
[16] = system: SK-BR-3; experiment: Cell cycle arrest in human SKBR3 cells assessed as accumulation at G1 phase at 5 nM after 24 hrs by propidium iodide staining-based FACS flow cytometric analysis (reference value: 69.63%); assay type: functional
[17] = system: SK-BR-3; experiment: Cell cycle arrest in human SKBR3 cells assessed as accumulation at G1 phase at […] after 24 hrs by propidium iodide staining-based FACS flow cytometric analysis (reference value: 69.63%); assay type: functional
[18] = system: SK-BR-3; experiment: Cell cycle arrest in human SKBR3 cells assessed as accumulation at G1 phase at 1 nM after 24 hrs by propidium iodide staining-based FACS flow cytometric analysis (reference value: 69.63%); assay type: functional
[19] = system: SK-BR-3; experiment: Cell cycle arrest in human SKBR3 cells assessed as accumulation at subG1 phase at 5 nM after 24 hrs by propidium iodide staining-based FACS flow cytometric analysis (reference value: 3.23%); assay type: functional
[20] = system: SK-BR-3; experiment: Cell cycle arrest in human SKBR3 cells assessed as accumulation at subG1 phase at […] after 24 hrs by propidium iodide staining-based FACS flow cytometric analysis (reference value: 3.23%); assay type: functional
[21] = system: SK-BR-3; experiment: Cell cycle arrest in human SKBR3 cells assessed as accumulation at subG1 phase at 1 nM after 24 hrs by propidium iodide staining-based FACS flow cytometric analysis (reference value: 3.23%); assay type: functional
[22] = system: SK-BR-3; experiment: Antiproliferative activity against human SKBR3 cells after 48 hrs by MTT assay; assay type: functional, cell-based; details: SK-BR-3, 48 h
Method in brief: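 MTT assay on SKBR-3 cells (RPMI 1640, 10% heat-inactivated FBS, 37 °C, 5% CO2), seeded 24 h before dosing, then exposed 48 h to a concentration series in DMSO (final ≤0.1%) with vehicle-matched controls. Afterwards 0.5 mg/mL MTT for 2 h, formazan dissolved in DMSO, A570 read, six replicates. IC50 from nonlinear regression.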

[23] = species on record: Bos taurus; experiment: Inhibition of bovine brain tubulin polymerization at 1 uM after 15 mins by spectrophotometric analysis relative to control in presence of GTP
[24] = species on record: Bos taurus; experiment: Inhibition of bovine brain tubulin polymerization at 10 nM after 15 mins by spectrophotometric analysis relative to control in presence of GTP
[25] = species on record: Bos taurus; experiment: Inhibition of bovine brain tubulin polymerization at 100 nM after 15 mins by spectrophotometric analysis relative to control in presence of GTP
[26] = system: SK-BR-3; experiment: Effect on total HSP27 protein level human SKBR3 cells at 5 to 15 nM after 24 hrs by Western blotting analysis; assay type: functional, cell-based
[27] = system: SK-BR-3; experiment: Cell cycle arrest in human SKBR3 cells assessed as accumulation at G2/M phase at 50 nM after 24 hrs by propidium iodide staining-based FACS flow cytometric analysis (reference value: 10.77%); assay type: functional
[28] = system: SK-BR-3; experiment: Cell cycle arrest in human SKBR3 cells assessed as accumulation at S phase at 50 nM after 24 hrs by propidium iodide staining-based FACS flow cytometric analysis (reference value: 16.34%); assay type: functional
[29] = system: SK-BR-3; experiment: Cell cycle arrest in human SKBR3 cells assessed as accumulation at G1 phase at 50 nM after 24 hrs by propidium iodide staining-based FACS flow cytometric analysis (reference value: 69.63%); assay type: functional
[30] = system: SK-BR-3; experiment: Cell cycle arrest in human SKBR3 cells assessed as accumulation at subG1 phase at 50 nM after 24 hrs by propidium iodide staining-based FACS flow cytometric analysis (reference value: 3.23%); assay type: functional

Chain of Heat shock protein beta-1 (Homo sapiens) (P04792 whole entry): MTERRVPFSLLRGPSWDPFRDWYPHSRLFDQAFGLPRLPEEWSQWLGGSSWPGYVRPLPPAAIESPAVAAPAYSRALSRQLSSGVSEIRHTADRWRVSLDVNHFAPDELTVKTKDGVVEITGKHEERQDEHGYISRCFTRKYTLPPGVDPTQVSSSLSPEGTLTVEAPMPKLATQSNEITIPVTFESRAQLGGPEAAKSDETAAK

SMILES	Activity [1]	Activity [2]	Activity [3]	Activity [4]	Activity [5]	inhibition [6] [%]	inhibition [7]	Activity [8]	Activity [9]	Activity [10] [%]	Activity [11] [%]	Activity [12] [%]	Activity [13] [%]	Activity [14] [%]	Activity [15] [%]	Activity [16] [%]	Activity [17] [%]	Activity [18] [%]	Activity [19] [%]	Activity [20] [%]	also measured
COc1ccc(C(=O)Nc2ccc(N(C)S(C)(=O)=O)c(OCc3cc(OC)ccc3OC)c2)cc1	inactive	inactive	inactive	inactive	Active	9	Dose-dependent effect	Active	Active	25.47	28.57	12.78	8.83	8.92	8.71	32.02	34.91	61.21	33.54	27.43	Activity [21]: 17.1%; IC50 [22]: 2.56 nM; inhibition [23]: 66%; inhibition [24]: 5%; inhibition [25]: 19%
COc1ccc(OC)c(COc2cc(NC(=O)c3ccc(I)cc3)ccc2N(C)S(C)(=O)=O)c1	inactive	inactive	inactive	inactive	Active	27	Dose-dependent effect	Active	Active	13.76	8.1	9.24	9.51	9.49	8.45	51.84	60.08	66.68	24.27	22.02	Activity [26]: inactive; Activity [27]: 24.32%; Activity [28]: 11.39%; Activity [29]: 31.22%; Activity [30]: 32.88%; Activity [21]: 14.73%; IC50 [22]: 1.21 nM; inhibition [23]: 64%

— ChEMBL document CHEMBL2396529, “Synthesis and anticancer mechanism investigation of dual Hsp27 and tubulin inhibitors” (J Med Chem, 2013)
